In ChEMBL document CHEMBL1147807, “Identification of 2-acylaminothiophene-3-carboxamides as potent inhibitors of FLT3” (Bioorg Med Chem Lett, 2006):

Key:
[1] = molecular target: T1, Serine/threonine-protein kinase Chk1 (Homo sapiens) (UniProt O14757); test: Inhibition of human CHK1 at 3 uM in presence of 10 uM ATP
T1 sequence (whole entry): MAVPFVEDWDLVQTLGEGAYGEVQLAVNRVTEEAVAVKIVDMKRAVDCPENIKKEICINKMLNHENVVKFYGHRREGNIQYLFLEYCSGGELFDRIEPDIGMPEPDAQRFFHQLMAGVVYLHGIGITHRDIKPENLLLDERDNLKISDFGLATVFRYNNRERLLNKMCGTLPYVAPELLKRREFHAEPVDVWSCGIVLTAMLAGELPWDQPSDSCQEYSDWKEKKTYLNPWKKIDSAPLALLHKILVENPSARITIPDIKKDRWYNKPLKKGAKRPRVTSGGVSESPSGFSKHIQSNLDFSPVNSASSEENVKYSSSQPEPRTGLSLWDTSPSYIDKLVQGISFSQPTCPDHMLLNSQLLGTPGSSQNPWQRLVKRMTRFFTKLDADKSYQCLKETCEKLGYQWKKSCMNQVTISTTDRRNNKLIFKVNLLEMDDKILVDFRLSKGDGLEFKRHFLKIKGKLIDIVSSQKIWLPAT
Summary of the method: (§1)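 Selectivity panel run at a single compound concentration of 3 µM with 10 µM ATP. Read-out is % inhibition of each kinase. Values are averages of duplicate experiments.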

[2] = molecular target: T2, Serine/threonine-protein kinase D2 (Homo sapiens) (UniProt Q9BZL6); test: Inhibition of human PKD2 at 3 uM in presence of 10 uM ATP; summary of the method: as §1
T2 sequence (whole entry): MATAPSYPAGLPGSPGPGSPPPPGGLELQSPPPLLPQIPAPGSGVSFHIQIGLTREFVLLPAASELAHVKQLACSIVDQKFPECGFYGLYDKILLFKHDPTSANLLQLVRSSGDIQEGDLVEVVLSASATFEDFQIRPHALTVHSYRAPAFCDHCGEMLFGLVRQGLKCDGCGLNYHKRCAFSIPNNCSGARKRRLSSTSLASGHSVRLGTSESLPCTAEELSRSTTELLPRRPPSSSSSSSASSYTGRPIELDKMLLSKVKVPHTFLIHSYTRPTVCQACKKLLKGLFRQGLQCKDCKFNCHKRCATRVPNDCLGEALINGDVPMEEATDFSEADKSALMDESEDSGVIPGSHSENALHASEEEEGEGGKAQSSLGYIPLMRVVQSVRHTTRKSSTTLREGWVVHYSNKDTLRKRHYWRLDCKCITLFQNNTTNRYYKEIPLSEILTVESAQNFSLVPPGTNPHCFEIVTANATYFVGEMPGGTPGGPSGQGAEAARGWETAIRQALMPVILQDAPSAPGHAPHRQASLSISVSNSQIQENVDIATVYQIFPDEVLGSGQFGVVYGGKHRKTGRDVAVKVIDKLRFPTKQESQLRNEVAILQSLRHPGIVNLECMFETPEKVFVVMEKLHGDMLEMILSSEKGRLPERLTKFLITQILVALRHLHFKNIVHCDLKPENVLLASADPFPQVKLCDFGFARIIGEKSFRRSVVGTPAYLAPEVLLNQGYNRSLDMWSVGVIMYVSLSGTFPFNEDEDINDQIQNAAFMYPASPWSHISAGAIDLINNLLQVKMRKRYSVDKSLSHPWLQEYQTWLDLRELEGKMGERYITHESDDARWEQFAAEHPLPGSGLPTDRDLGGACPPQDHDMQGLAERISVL

[3] = molecular target: T3, Cytoplasmic tyrosine-protein kinase BMX (Homo sapiens) (UniProt P51813); test: Inhibition of human Bmx kinase at 3 uM in presence of 10 uM ATP; summary of the method: as §1
T3 sequence (whole entry): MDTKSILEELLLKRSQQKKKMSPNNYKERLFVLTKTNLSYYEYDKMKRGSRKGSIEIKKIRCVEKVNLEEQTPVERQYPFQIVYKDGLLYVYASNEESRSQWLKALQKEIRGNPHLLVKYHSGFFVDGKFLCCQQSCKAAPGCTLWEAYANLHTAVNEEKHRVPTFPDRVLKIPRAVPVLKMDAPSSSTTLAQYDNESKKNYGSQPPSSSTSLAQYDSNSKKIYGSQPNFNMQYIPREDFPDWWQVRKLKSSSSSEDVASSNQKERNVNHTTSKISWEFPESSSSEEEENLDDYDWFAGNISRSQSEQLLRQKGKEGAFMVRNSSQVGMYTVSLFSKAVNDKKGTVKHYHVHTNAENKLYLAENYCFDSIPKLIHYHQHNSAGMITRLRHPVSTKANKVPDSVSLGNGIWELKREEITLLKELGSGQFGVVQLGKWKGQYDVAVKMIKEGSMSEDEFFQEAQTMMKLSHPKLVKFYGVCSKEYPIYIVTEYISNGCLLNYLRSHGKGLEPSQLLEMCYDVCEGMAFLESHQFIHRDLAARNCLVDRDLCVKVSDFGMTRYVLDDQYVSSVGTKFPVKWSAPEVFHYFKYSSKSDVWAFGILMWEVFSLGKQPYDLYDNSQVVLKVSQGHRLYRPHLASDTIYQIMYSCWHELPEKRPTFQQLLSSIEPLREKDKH

[4] = molecular target: Tyrosine-protein kinase Lyn (Homo sapiens) (UniProt P07948); test: Inhibition of human Lyn at 3 uM in presence of 10 uM ATP; summary of the method: as §1
Sequence of Tyrosine-protein kinase Lyn (Homo sapiens) (P07948 2-512 limits assumed): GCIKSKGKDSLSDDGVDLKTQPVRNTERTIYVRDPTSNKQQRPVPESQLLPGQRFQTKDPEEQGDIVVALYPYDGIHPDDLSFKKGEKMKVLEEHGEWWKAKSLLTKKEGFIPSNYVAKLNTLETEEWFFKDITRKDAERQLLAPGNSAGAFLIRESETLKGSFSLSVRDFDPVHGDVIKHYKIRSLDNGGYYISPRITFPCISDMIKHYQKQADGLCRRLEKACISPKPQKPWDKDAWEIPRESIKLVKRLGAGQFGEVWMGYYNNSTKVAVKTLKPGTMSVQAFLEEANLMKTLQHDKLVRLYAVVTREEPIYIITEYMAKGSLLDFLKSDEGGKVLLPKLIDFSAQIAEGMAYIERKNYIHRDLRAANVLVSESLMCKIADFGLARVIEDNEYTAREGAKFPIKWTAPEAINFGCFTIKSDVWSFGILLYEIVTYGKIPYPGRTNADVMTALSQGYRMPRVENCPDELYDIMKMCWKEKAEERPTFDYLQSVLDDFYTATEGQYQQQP

Compound: COc1ccc(C(=O)Nc2sc3c(c2C(N)=O)CCCC3)cc1OC
- inhibition [1]: -7%
- inhibition [2]: -7%
- inhibition [3]: 9%
- inhibition [4]: 21%
